# Measurements gathered from unrelated publications.
# Compare with care: the assays were run in different laboratories.
# Read-out: cell growth or viability
Structure (SMILES),cell line,method,concentration,time,viability [%]
O=C(C=Cc1ccccc1)Nc1ccc(Oc2nnc(-c3ccc(Cl)cc3)c3ccccc23)cc1,HepG2,MTT,1.25 µM,24 h,37.4
CC(C)(C)c1cnc(CSc2cnc(NC(=O)C3CCN(CCCCCCCCSc4cccc5c4C(=O)N(C4CCC(=O)NC4=O)C5=O)CC3)s2)o1 (stereo not drawn),HH,CCK-8,50 nM,,92.6
CCOC(=O)c1nn(-c2cccc(Cl)c2)/c(=N/N=C(\C)c2ccc(NC(=O)c3ccc(Cl)cc3)cc2)s1,HepG2,MTT,0.312 µM,,3.13
CC(=NNC(=O)c1cccnc1)c1ccc(Nc2nnc(-c3ccc(Cl)cc3)c3ccccc23)cc1,HepG2,MTT,5 µM,24 h,3.2
CC(=NNC(=O)COc1ccc2c(C)c(Cc3ccccc3)c(=O)oc2c1C)c1ccc(Br)cc1,HepG2,MTT,0.4 µg/mL,,58
CC(C)(C)c1cnc(CSc2cnc(NC(=O)C3CCN(CCCCCSc4cccc5c4CN(C4CCC(=O)NC4=O)C5=O)CC3)s2)o1 (stereo not drawn),HH,CCK-8,50 nM,,97.6
CCOC(=O)c1nn(-c2cccc(Cl)c2)/c(=N/N=C(\C)c2ccc(NC(=O)c3ccccc3)cc2)s1,HepG2,MTT,78 nM,,81.9
CC(C)(C)c1cnc(CSc2cnc(NC(=O)C3CCN(C(=O)CCCSc4cccc5c4C(=O)N(C4CCC(=O)NC4=O)C5=O)CC3)s2)o1 (stereo not drawn),HH,CCK-8,10 nM,,99.7
CC(=O)Nc1ccc(/C(C)=N/N=c2\sc(C(C)=O)nn2-c2ccc(C)cc2)cc1,HepG2,MTT,0.625 µM,,99.8
S=C(Nc1ccccc1)Nc1ccc(Oc2nnc(-c3ccc(Cl)cc3)c3ccccc23)cc1,HepG2,MTT,2.5 µM,24 h,18
CC(=O)c1nn(-c2ccccc2Cl)/c(=N/N=C(\C)c2ccc(NC(=O)c3ccccc3)cc2)s1,HepG2,MTT,0.312 µM,,6.13
O=C(Nc1ccc(Oc2nnc(-c3ccc(Cl)cc3)c3ccccc23)cc1)c1cccc([N+](=O)[O-])c1,HepG2,MTT,10 µM,24 h,6.17
CC(=O)c1nn(-c2ccc(C)cc2)/c(=N/N=C(\C)c2ccc(NC(=O)c3ccccc3)cc2)s1,HepG2,MTT,78 nM,,73.6
CC(=NNC(=O)c1ccccc1Cl)c1ccc(Nc2nnc(-c3ccc(Cl)cc3)c3ccccc23)cc1,HepG2,MTT,0.625 µM,24 h,28.3
CC(C)(C)c1cnc(CSc2cnc(NC(=O)C3CCN(C(=O)COCCOCCSc4cccc5c4C(=O)N(C4CCC(=O)NC4=O)C5=O)CC3)s2)o1 (stereo not drawn),HH,CCK-8,0.2 µM,,94.2
